Format in all cases: functional
The test system of experiment [1] is Rattus norvegicus. As to the kind of experiment: Tested for hypolipidemic activity in male rats, cholesterol was determined in serum at 50 mg/kg. In short, it runs like this:
(§1)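 Groups of eight male Wistar rats (200–230 g) dosed orally in PEG 400, either daily for 7 days (killed 24 h after the last dose) or for 4 days with a second dose on day 4 (killed 16 h later). Fasted 16 h. Paired sera pooled, lipoproteins separated by ultracentrifugation (1.006 and 1.040 g/cm³), HDL taken as the infranatant. Cholesterol measured enzymatically; % vs vehicle, mean ± SEM of four pools.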

Experiment [2] relates to Rattus norvegicus. As to the kind of experiment: Hypolipidemic activity was determined in male rats, and high-density lipoprotein level was determined at 50 mg/kg. In short, it runs like this: (§2)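 Male Wistar rats (200–230 g), eight per group, were dosed orally in PEG 400 at 8 a.m. for 4 days, plus a second dose at 4 p.m. on day 4. Rats were fasted 16 h and killed 16 h after the last dose. Sera from pairs of rats were pooled. LDL (up to 1.040 g/cm³) was separated by ultracentrifugation and the HDL infranatant taken. Cholesterol was measured enzymatically. Results are % versus vehicle control, mean ± SEM of four pools, Student's t test.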

In experiment [3] the test system is Rattus norvegicus. As to the kind of experiment: Hypolipidemic activity was determined in male rats, and low-density lipoprotein level was determined at 50 mg/kg. In short, it runs like this:
as §2

The subject of a further experiment is Staphylococcus aureus. The experiment is described as follows: Antibacterial activity against Staphylococcus aureus 10B. In short, it runs like this:
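Agar dilution on DST agar with 2-fold drug dilutions. Inoculum of 10⁴ viable S. aureus 10B was taken from liquid-nitrogen stock, thawed 30 min and not subcultured. It was applied by multipoint replicator and incubated overnight at 37 °C. MIC is the lowest concentration inhibiting growth relative to control cultures.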

For experiment [4], the system named is Rattus norvegicus. As to the kind of experiment: Tested for hypolipidemic activity in male rats, cholesterol was determined in serum at 20 mg/kg. In short, it runs like this: as §1
In experiment [5] the test system is Rattus norvegicus. The experiment is described as follows: Hypolipidemic activity was determined in male rats, and high-density lipoprotein level was determined at 20 mg/kg. In short, it runs like this:
as §2

For experiment [6], the system named is Rattus norvegicus. The experiment is described as follows: Hypolipidemic activity was determined in male rats, and low-density lipoprotein level was determined at 20 mg/kg. In short, it runs like this: as §2

Molecules are shown by their SMILES. Converted amounts (≈) assume the structure as drawn.

Consider 22 compounds from ChEMBL document CHEMBL1125042, “Hypolipidemic activity of rifamycin derivatives” (J Med Chem, 1990).

Usually MIC stands for the smallest concentration in the dilution series that meets the test's criterion for growth inhibition. As to `CCC1CCC2CN(N=Cc3c4c(O)c5c(O)c(C)c6c(c5c3O)C(=O)C(C)(O/C=C/C(OC)C(C)C(OC(C)=O)C(C)C(O)C(C)C(O)C(C)/C=C/C=C(/C)C(=O)N4)O6)CCN2C1` (configuration not stated), the Activity in the experiment on Rattus norvegicus [1] is given as -62%; in the experiment with Rattus norvegicus [2], -69%; with Rattus norvegicus [3], -31%. Further, in the experiment on Staphylococcus aureus, 5 ng/mL (≈ 5.61 nM) was the least that counted as inhibitory (MIC).
On to `COC1/C=C/OC2(C)Oc3c(C)c(O)c4c(O)c(c(N5CCCCC5)c(O)c4c3C2=O)NC(=O)/C(C)=C\C=C\C(C)C(O)C(C)C(O)C(C)C(OC(C)=O)C1C` (configuration not stated), for which the Activity is on record as -32% in the experiment with Rattus norvegicus [4], -36% in the experiment on Rattus norvegicus [5] and -19% in the experiment on Rattus norvegicus [6]. In addition, in the experiment on Staphylococcus aureus, the MIC is less than 100 ng/mL.
Take `COC1/C=C/OC2(C)Oc3c(C)c(O)c4c(O)c(c5c(c4c3C2=O)=NC2(CCN(CC(C)C)CC2)N=5)NC(=O)/C(C)=C\C=C\C(C)C(O)C(C)C(O)C(C)C(OC(C)=O)C1C` (configuration not stated): the Activity is on record as -7% with Rattus norvegicus [1], -21% with Rattus norvegicus [2] and 14% in the experiment on Rattus norvegicus [3]. This compound showed an MIC with Staphylococcus aureus of 1 ng/mL (≈ 1.18 nM).
For `COC1/C=C/OC2(C)Oc3c(C)c(O)c4c(O)c(c(N5CCC(=O)CC5)c(O)c4c3C2=O)NC(=O)/C(C)=C\C=C\C(C)C(O)C(C)C(O)C(C)C(OC(C)=O)C1C` (configuration not stated), the Activity in the experiment on Rattus norvegicus [4] is 1%; in the experiment with Rattus norvegicus [5], -9%; with Rattus norvegicus [6], 53%. Further, the minimal inhibitory concentration (MIC) with Staphylococcus aureus was less than 100 ng/mL.
Regarding `COC1/C=C/OC2(C)Oc3c(C)c(O)c4c(O)c(c(O)c(O)c4c3C2=O)NC(=O)/C(C)=C\C=C\C(C)C(O)C(C)C(O)C(C)C(OC(C)=O)C1C` (configuration not stated), the Activity turned out to be 4% in the experiment on Rattus norvegicus [1], 15% in the experiment with Rattus norvegicus [2] and 41% with Rattus norvegicus [3]. In addition, the minimal inhibitory concentration (MIC) with Staphylococcus aureus came to 100 ng/mL (≈ 140 nM).
As to `COC1/C=C/OC2(C)Oc3c(C)c(O)c4c(O)c(c(N5CCC(C(N)=O)CC5)c(O)c4c3C2=O)NC(=O)/C(C)=C\C=C\C(C)C(O)C(C)C(O)C(C)C(OC(C)=O)C1C` (configuration not stated), the figures for the Activity in the experiment on Rattus norvegicus [4], with Rattus norvegicus [5] and in the experiment with Rattus norvegicus [6] were -9%, -6% and 11%, respectively. For the same compound, in the experiment with Staphylococcus aureus, the minimal inhibitory concentration (MIC) is less than 100 ng/mL.
Consider `COC1/C=C/OC2(C)Oc3c(C)c(O)c4c(O)c(c(N5CCN(Cc6ccc(Cl)cc6)CC5)c(O)c4c3C2=O)NC(=O)/C(C)=C\C=C\C(C)C(O)C(C)C(O)C(C)C(OC(C)=O)C1C` (configuration not stated), for which the results for the Activity in the experiment on Rattus norvegicus [1], in the experiment on Rattus norvegicus [2] and in the experiment on Rattus norvegicus [3] were -74%, -73% and -85%, respectively. The MIC in the experiment on Staphylococcus aureus came out at 2 ng/mL (≈ 2.21 nM).
For `COC1/C=C/OC2(C)Oc3c(C)c(O)c4c(O)c(c5[nH]c(N6CCN(Cc7ccccc7)CC6)nc5c4c3C2=O)NC(=O)/C(C)=C\C=C\C(C)C(O)C(C)C(O)C(C)C(OC(C)=O)C1C` (configuration not stated) the same measures were -27%, -33%, -23% and 5 ng/mL (≈ 5.58 nM).
Turning to `Cc1cc(C)c(CN2CCNCC2)c(C)c1`, the Activity is -7% in the experiment on Rattus norvegicus [1], -5% with Rattus norvegicus [2] and 0% in the experiment on Rattus norvegicus [3]. In addition, the minimum inhibitory concentration (MIC) in the experiment on Staphylococcus aureus came to 128000 ng/mL (≈ 586000 nM).
For `COC1/C=C/OC2(C)Oc3c(C)c(O)c4c(O)c(c(C=O)c(O)c4c3C2=O)NC(=O)/C(C)=C\C=C\C(C)C(O)C(C)C(O)C(C)C(OC(C)=O)C1C` (configuration not stated) the same measures were -5%, -14%, 19% and 10 ng/mL (≈ 13.8 nM).
For `CO[C@H]1/C=C/O[C@@]2(C)Oc3c(C)c(O)c4c(O)c(cc(O)c4c3C2=O)NC(=O)/C(C)=C\C=C\[C@H](C)[C@H](O)[C@@H](C)[C@@H](O)[C@@H](C)[C@H](OC(C)=O)[C@@H]1C` [RIFAMYCIN] the same measures were 4%, 1%, 21% and 1 ng/mL (≈ 1.43 nM).
In the case of `COC1/C=C/OC2(C)Oc3c(C)c(O)c4c(O)c(c(N5CCN(CC(C)C)CC5)c(O)c4c3C2=O)NC(=O)/C(C)=C\C=C\C(C)C(O)C(C)C(O)C(C)C(OC(C)=O)C1C` (configuration not stated), the Activity with Rattus norvegicus [1] was -50%; in the experiment with Rattus norvegicus [2], -60%; with Rattus norvegicus [3] it was -64%. The compound also displayed an MIC in the experiment with Staphylococcus aureus of 5 ng/mL (≈ 5.97 nM).
Turning to `COC1/C=C/OC2(C)Oc3c(C)c(O)c4c(=O)c(c5oc6cc(C)ccc6nc-5c4c3C2=O)NC(=O)/C(C)=C\C=C\C(C)C(O)C(C)C(O)C(C)C(OC(C)=O)C1C` (configuration not stated), the Activity in the experiment on Rattus norvegicus [1] was -14%; in the experiment with Rattus norvegicus [2] it was -21%; in the experiment on Rattus norvegicus [3] it was -21%. In addition, in the experiment with Staphylococcus aureus, the minimum inhibitory concentration (MIC) stood at 1 ng/mL (≈ 1.25 nM).
For `COC1/C=C/OC2(C)Oc3c(C)c(O)c4c(O)c(c(C=NN5CCN(Cc6c(C)cc(C)cc6C)CC5)c(O)c4c3C2=O)NC(=O)/C(C)=C\C=C\C(C)C(O)C(C)C(O)C(C)C(OC(C)=O)C1C` (configuration not stated), the Activity is listed as -81% in the experiment with Rattus norvegicus [1], -79% in the experiment on Rattus norvegicus [2] and -39% with Rattus norvegicus [3]. Moreover, the MIC in the experiment on Staphylococcus aureus worked out at 50 ng/mL (≈ 53.1 nM).
For the compound `COC1/C=C/OC2(C)Oc3c(C)c(O)c4c(O)c(c(C=NN5CCN6CCCCC6C5)c(O)c4c3C2=O)NC(=O)/C(C)=C\C=C\C(C)C(O)C(C)C(O)C(C)C(OC(C)=O)C1C` (configuration not stated), the Activity in the experiment on Rattus norvegicus [1] was -49%; in the experiment with Rattus norvegicus [2], -53%; in the experiment with Rattus norvegicus [3] it was -27%. For the same compound, inhibition of growth in the experiment with Staphylococcus aureus (MIC) required 5 ng/mL (≈ 5.79 nM).
The matching figures for `COC1/C=C/OC2(C)Oc3c(C)c(O)c4c(O)c(c(N5CCN(Cc6ccccc6)CC5)c(O)c4c3C2=O)NC(=O)/C(C)=C\C=C\C(C)C(O)C(C)C(O)C(C)C(OC(C)=O)C1C` (configuration not stated): -29%, -36%, -56% and 4 ng/mL (≈ 4.59 nM).
As to `COC1/C=C/OC2(C)Oc3c(C)c(O)c4c(O)c(c5nc6cc(C)ccc6nc5c4c3C2=O)NC(=O)/C(C)=C\C=C\C(C)C(O)C(C)C(O)C(C)C(OC(C)=O)C1C` (configuration not stated), the Activity with Rattus norvegicus [1] is recorded as -14%; in the experiment on Rattus norvegicus [3] it was -21%. The MIC with Staphylococcus aureus is less than 8 ng/mL.
For `Cc1cc(C)c(CN2CCN(C3=CC(=O)c4ccccc4C3=O)CC2)c(C)c1`, the Activity is listed as -1% in the experiment with Rattus norvegicus [1], 6% in the experiment on Rattus norvegicus [2] and 18% with Rattus norvegicus [3]. The MIC in the experiment on Staphylococcus aureus is more than 128000 ng/mL.
With `COC1/C=C/OC2(C)Oc3c(C)c(O)c4c(O)c(c(N)c(O)c4c3C2=O)NC(=O)/C(C)=C\C=C\C(C)C(O)C(C)C(O)C(C)C(OC(C)=O)C1C` (configuration not stated), the Activity with Rattus norvegicus [1] was -2%; in the experiment on Rattus norvegicus [2], 6%; in the experiment on Rattus norvegicus [3], 19%. The compound further registered an MIC against Staphylococcus aureus of 3 ng/mL (≈ 4.21 nM).
`COC1/C=C/OC2(C)Oc3c(C)c(O)c4c(O)c(c(C=NN5CCN(C6CCCC6)CC5)c(O)c4c3C2=O)NC(=O)/C(C)=C\C=C\C(C)C(O)C(C)C(O)C(C)C(OC(C)=O)C1C` (configuration not stated): the Activity with Rattus norvegicus [1] is reported as -62%; in the experiment on Rattus norvegicus [2], -59%; in the experiment with Rattus norvegicus [3] it was -60%. Further, the MIC against Staphylococcus aureus turned out to be 10 ng/mL (≈ 11.4 nM).
Turning to `COC1/C=C/OC2(C)Oc3c(C)c(O)c4c(O)c(c(N5CCNCC5C(=O)O)c(O)c4c3C2=O)NC(=O)/C(C)=C\C=C\C(C)C(O)C(C)C(O)C(C)C(OC(C)=O)C1C` (configuration not stated), the Activity with Rattus norvegicus [1] was -2%; in the experiment on Rattus norvegicus [2], 5%; with Rattus norvegicus [3], 53%. In the experiment on Staphylococcus aureus, this compound displayed an MIC of 500 ng/mL (≈ 605 nM).
Turning to `COC1/C=C/OC2(C)Oc3c(C)c(O)c4c(O)c(c(C=NN5CCN(Cc6cccc7ccccc67)CC5)c(O)c4c3C2=O)NC(=O)/C(C)=C\C=C\C(C)C(O)C(C)C(O)C(C)C(OC(C)=O)C1C` (configuration not stated), the Activity in the experiment on Rattus norvegicus [1] was -69%; in the experiment on Rattus norvegicus [2], -75%; in the experiment with Rattus norvegicus [3], -35%. Besides, the minimal inhibitory concentration (MIC) with Staphylococcus aureus is 20 ng/mL (≈ 21.1 nM).
